Data: ChEMBL document CHEMBL3526062, “Role of human UDP-glucuronosyltransferases in the biotransformation of the triazoloacridinone and imidazoacridinone antitumor agents C-1305 and C-1311: highly selective substrates for UGT1A10” (Drug Metab Dispos, 2012)

Legend:
[1] = molecular target: T1, UDP-glucuronosyltransferase 1A10 (Homo sapiens, UniProt Q9HAW8); test: Activity of human recombinant UGT1A10 expressed in baculovirus-infected Sf9 cells assessed as glucuronidation activity per mg of protein at 100 to 200 uM after 60 mins in presence of 3 mM UDP-GlcUA; type: ADME; details: sf9, 1 h
T1 sequence (Q9HAW8 whole entry): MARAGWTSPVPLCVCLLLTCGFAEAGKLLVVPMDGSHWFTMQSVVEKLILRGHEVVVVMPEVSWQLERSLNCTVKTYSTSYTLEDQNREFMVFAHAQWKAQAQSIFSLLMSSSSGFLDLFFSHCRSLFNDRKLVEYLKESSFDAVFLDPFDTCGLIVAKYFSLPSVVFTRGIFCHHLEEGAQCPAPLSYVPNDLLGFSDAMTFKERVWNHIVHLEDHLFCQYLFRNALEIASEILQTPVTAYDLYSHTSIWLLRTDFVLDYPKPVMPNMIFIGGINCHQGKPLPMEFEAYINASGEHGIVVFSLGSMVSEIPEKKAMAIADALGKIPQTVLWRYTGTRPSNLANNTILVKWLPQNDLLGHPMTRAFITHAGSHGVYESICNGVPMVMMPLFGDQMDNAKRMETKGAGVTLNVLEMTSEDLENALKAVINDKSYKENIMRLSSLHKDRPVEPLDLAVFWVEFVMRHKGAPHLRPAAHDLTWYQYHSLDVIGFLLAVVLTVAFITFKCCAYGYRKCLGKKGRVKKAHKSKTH
Summary of the method: (§1)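 Screening: 5 μg recombinant UGT protein (His-tag levels normalized) in Tris-HCl pH 7.4, 5 mM MgCl2, 5 mM saccharolactone, 2% DMSO to permeabilize membranes. Substrate at 100 or 200 μM, added in water. Started with 3 mM UDP-GlcUA, 60 min at 37°C, stopped with ethanol, then centrifuged. Glucuronide quantified by reversed-phase C18 HPLC against the substrate response; triplicates.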

[2] = molecular target: T2, UDP-glucuronosyltransferase 1A3 (Homo sapiens, UniProt P35503); test: Activity of human recombinant UGT1A3 expressed in baculovirus-infected Sf9 cells assessed as glucuronidation activity per mg of protein at 100 to 200 uM after 60 mins in presence of 3 mM UDP-GlcUA; type: ADME; details: sf9, 1 h; summary of the method: as §1
T2 sequence (P35503 whole entry): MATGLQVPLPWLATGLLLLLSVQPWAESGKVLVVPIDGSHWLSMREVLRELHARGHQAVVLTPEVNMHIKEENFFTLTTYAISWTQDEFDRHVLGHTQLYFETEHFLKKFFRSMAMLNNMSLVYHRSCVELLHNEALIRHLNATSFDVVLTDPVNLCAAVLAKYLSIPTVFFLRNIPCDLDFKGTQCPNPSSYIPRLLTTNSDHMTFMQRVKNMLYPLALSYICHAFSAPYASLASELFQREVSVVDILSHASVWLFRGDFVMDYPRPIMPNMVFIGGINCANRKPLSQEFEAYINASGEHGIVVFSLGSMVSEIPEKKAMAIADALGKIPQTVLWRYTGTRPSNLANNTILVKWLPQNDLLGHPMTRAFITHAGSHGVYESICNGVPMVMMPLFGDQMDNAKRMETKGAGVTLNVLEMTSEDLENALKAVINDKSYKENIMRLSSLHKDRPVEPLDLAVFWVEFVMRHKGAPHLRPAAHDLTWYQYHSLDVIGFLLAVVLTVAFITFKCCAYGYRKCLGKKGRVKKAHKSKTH

[3] = Drug metabolism in human duodenum microsomes assessed as glucuronidation activity at 0.1 mM for 60 mins in presence of 3 mM UDP-GlcUA; type: ADME, microsome; details: 1 h, 100 µM
Summary of the method: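 Microsomes from single donors (20 μg protein) incubated with 0.1 mM substrate and 3 mM UDP-GlcUA for 60 min at 37°C in Tris-HCl pH 7.4 buffer with 5 mM MgCl2, 5 mM saccharolactone and 2% DMSO. Glucuronide measured by HPLC; donor data summarized as box-and-whisker plots.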

[4] = Drug metabolism in human intestinal microsomes assessed as glucuronidation after 60 mins by Michaelis-Menten equation in presence of 3 mM UDP-GlcUA; type: ADME, Intestine, Microsome
Summary of the method: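 Recombinant UGT membrane protein (5 μg; His-tagged UGT1A levels normalized by anti-His Western blot) or single-donor microsomes (20 μg) incubated with substrate 5–1000 μM and 3 mM UDP-GlcUA in […] pH 7.4, 5 mM MgCl2, 5 mM saccharolactone, 2% DMSO, 60 min, 37°C. Ethanol stop, centrifuged, HPLC-UV. Initial velocities fitted to Michaelis-Menten, Hill or substrate-inhibition models; three determinations.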

[5] = Drug metabolism in human intestinal microsomes assessed as glucuronidation activity at 0.2 mM for 60 mins by ESI-MS analysis in presence of 3 mM UDP-GlcUA; type: ADME, Intestine, Microsome; details: 1 h, 200 µM
Summary of the method: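 Single-donor liver or intestinal microsomes (20 μg total protein) incubated with 0.2 mM substrate and 3 mM UDP-GlcUA for 60 min at 37°C in Tris-HCl pH 7.4, MgCl2, saccharolactone, 2% DMSO. Ethanol stop, centrifuged, HPLC analysis; triplicates.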

[6] = molecular target: T3, UDP-glucuronosyltransferase 1A9 (Homo sapiens, UniProt O60656); test: Activity of human recombinant UGT1A9 expressed in baculovirus-infected Sf9 cells assessed as glucuronidation activity per mg of protein at 100 to 200 uM after 60 mins in presence of 3 mM UDP-GlcUA; type: ADME; details: sf9, 1 h; summary of the method: as §1
T3 sequence (O60656 whole entry): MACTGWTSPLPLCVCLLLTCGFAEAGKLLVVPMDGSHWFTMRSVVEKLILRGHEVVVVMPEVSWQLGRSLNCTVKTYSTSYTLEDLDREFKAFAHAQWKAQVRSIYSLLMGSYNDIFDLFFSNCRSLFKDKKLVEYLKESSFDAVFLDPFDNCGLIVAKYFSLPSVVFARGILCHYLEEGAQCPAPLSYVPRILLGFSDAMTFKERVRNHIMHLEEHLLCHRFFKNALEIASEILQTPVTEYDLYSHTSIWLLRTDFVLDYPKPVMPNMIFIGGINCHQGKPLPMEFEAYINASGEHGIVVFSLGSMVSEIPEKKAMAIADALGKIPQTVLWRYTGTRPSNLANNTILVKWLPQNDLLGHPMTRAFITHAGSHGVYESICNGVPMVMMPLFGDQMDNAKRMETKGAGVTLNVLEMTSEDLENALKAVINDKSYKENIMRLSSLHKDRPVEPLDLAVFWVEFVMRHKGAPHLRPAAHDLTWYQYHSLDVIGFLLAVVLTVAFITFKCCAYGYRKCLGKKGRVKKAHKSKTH

Row | Compound | Drug metabolism [1] [nmol/min/mg] | Drug metabolism [2] [nmol/min/mg] | Drug metabolism [3] | Km at 1 h [4] [µM] | Drug metabolism [5] | Drug metabolism [6] [nmol/min/mg]
1 | CN(C)CCCNc1ccc2nnn3c4ccc(O)cc4c(=O)c1c23 | > 0.5 | < 0.1 | metabolite_detected | 76.9 | metabolite_detected | 0.2
2 | CCN(CC)CCNc1ccc2ncn3c4ccc(O)cc4c(=O)c1c23 [C-1311] | > 0.5 | < 0.1 | metabolite_detected | 159 | metabolite_detected | 0.2
